Assays:
Rattus norvegicus [1] = experiment: Inhibition of blood pressure increase produced by iv injection of angiotensin I in conscious normotensive rats at a dose of 3 mg/kg; assay type: functional
Rattus norvegicus [2] = experiment: Inhibition of blood pressure increase produced by iv injection of angiotensin I in conscious normotensive rats at a dose of 30 mg/kg; assay type: functional
Rattus norvegicus [3] = experiment: Maximum effect on blood pressure in the conscious Renal hypertensive rat after oral administration of 30 mg/kg; assay type: functional
How it was run: (§1)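 Male CD albino rats were clipped at four weeks old, and hypertension developed over 3–4 weeks. Rats weighed 280–320 g at cannulation and had chronic aortic cannulae implanted 2–4 days before testing. Only rats with mean aortic pressure above 160 mmHg were used. Dosing was oral in 4% gum acacia (2 mL/kg). One-minute running averages were recorded every 30 min and reported as mean ± SEM, two-tailed p < 0.05.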

Rattus norvegicus [4] = experiment: Base line of mean aortic blood pressure in the conscious Renal hypertensive rat was determined after oral administration of 30 mg/kg; assay type: functional, Artery
[5] = biological target: Angiotensin-converting enzyme (Cavia porcellus); experiment: Inhibition of guinea pig serum Angiotensin I converting enzyme
Rattus norvegicus [6] = experiment: Change in mean aortic blood pressure expressed in hours after an oral administration of 3 mg/kg in conscious normotensive rats; assay type: functional, Artery
Rattus norvegicus [7] = experiment: Change in mean aortic blood pressure expressed in hours after an oral administration of 30 mg/kg in conscious renal hypertensive rats
Rattus norvegicus [8] = experiment: Angiotensin I(AI) response to return to 70% of the pretreatment control response was determined at a dose of 3 mg/kg, iv; assay type: functional
Rattus norvegicus [9] = experiment: Angiotensin I(AI) response to return to 70% of the pretreatment control response was determined at a dose of 30 mg/kg, po; assay type: functional
Rattus norvegicus [10] = experiment: Angiotensin I(AI) response to return to 70% of the pretreatment control response was determined at a dose of 3 mg/kg; assay type: functional
Rattus norvegicus [11] = experiment: Change in mean aortic blood pressure expressed in hours after an oral administration of 30 mg/kg in conscious renal hypertensive rats; remark: listed apart in the source
Rattus norvegicus [12] = experiment: Base line of mean aortic blood pressure in the conscious Renal hypertensive rat was determined after oral administration of 3 mg/kg; assay type: functional; conditions: Artery; how it was run: as §1
Rattus norvegicus [13] = experiment: Change in mean aortic blood pressure expressed in hours after an oral administration of 3 mg/kg in conscious renal hypertensive rats

C[C@H](CS)C(=O)N1CCC[C@H]1C(=O)O [CAPTOPRIL]
inhibition in vivo at 3 mg/kg (Rattus norvegicus [1]): 95%
inhibition in vivo at 30 mg/kg (Rattus norvegicus [2]): 69%
Mean aortic blood pressure (Rattus norvegicus [3]): 99 mmHg

CCCCCC(=O)N[C@@H](Cc1ccccc1)C(=O)CCC(=O)N1CCCC1C(=O)O (stereo not given in full)
Mean aortic blood pressure (Rattus norvegicus [4]): 193 mmHg
I50 [5]: 47 nM
Change (Rattus norvegicus [6]): -2 mmHg
Mean aortic blood pressure (Rattus norvegicus [3]): 191 mmHg

CCCCOC(=O)NC(Cc1ccccc1)C(=O)CC(C)C(=O)N1CCCC1C(=O)O (stereo not given)
Mean aortic blood pressure (Rattus norvegicus [4]): 188 mmHg
Change (Rattus norvegicus [7]): -12 mmHg
I50 [5]: 29 nM
Mean aortic blood pressure (Rattus norvegicus [3]): 176 mmHg

O=C(N[C@@H](Cc1ccccc1)C(=O)CCC(=O)N1CCC[C@H]1C(=O)O)c1ccccc1
inhibition in vivo at 3 mg/kg (Rattus norvegicus [1]): 57%
Mean aortic blood pressure (Rattus norvegicus [4]): 190 mmHg
Change (Rattus norvegicus [7]): -12 mmHg
inhibition in vivo at 30 mg/kg (Rattus norvegicus [2]): 48%

C[C@H](CC(=O)[C@@H](Cc1ccccc1)NC(=O)c1ccccc1)C(=O)N1CCC[C@H]1C(=O)O
Mean aortic blood pressure (Rattus norvegicus [4]): 188 mmHg
Change (Rattus norvegicus [6]): -22 mmHg
Mean aortic blood pressure (Rattus norvegicus [3]): 166 mmHg

C[C@@H](CC(=O)[C@H](Cc1ccccc1)NC(=O)c1ccccc1)C(=O)N1CCC[C@H]1C(=O)O
AI recovery time (Rattus norvegicus [8]): 71 min
inhibition in vivo at 3 mg/kg (Rattus norvegicus [1]): 74%
AI recovery time (Rattus norvegicus [9]): >180 min
Mean aortic blood pressure (Rattus norvegicus [4]): 189 mmHg
Change (Rattus norvegicus [7]): -16 mmHg
inhibition in vivo at 30 mg/kg (Rattus norvegicus [2]): 71%
Mean aortic blood pressure (Rattus norvegicus [3]): 173 mmHg

CCCCOC(=O)NC(Cc1ccccc1)C(=O)CCC(=O)N1CCCC1C(=O)O (stereo not given)
Mean aortic blood pressure (Rattus norvegicus [4]): 175 mmHg
Change (Rattus norvegicus [7]): -15 mmHg
I50 [5]: 210 nM
Mean aortic blood pressure (Rattus norvegicus [3]): 160 mmHg

C[C@H](CC(=O)[C@H](Cc1ccccc1)NC(=O)c1ccccc1)C(=O)N1CCC[C@H]1C(=O)O
AI recovery time (Rattus norvegicus [10]): 73 min
AI recovery time (Rattus norvegicus [8]): 73 min
Change (Rattus norvegicus [11]): -38 mmHg
inhibition in vivo at 3 mg/kg (Rattus norvegicus [1]): 100%
AI recovery time (Rattus norvegicus [9]): 143 min
Mean aortic blood pressure (Rattus norvegicus [4]): 197 mmHg
Mean aortic blood pressure at 3 mg/kg (Rattus norvegicus [12]): 209 mmHg
inhibition in vivo at 30 mg/kg (Rattus norvegicus [2]): 100%
Change (Rattus norvegicus [13]): -40 mmHg
Mean aortic blood pressure (Rattus norvegicus [3]): 159 mmHg

CCCCCCCC(=O)N[C@@H](Cc1ccccc1)C(=O)CCC(=O)N1CCCC1C(=O)O (stereo not given in full)
Mean aortic blood pressure (Rattus norvegicus [4]): 182 mmHg
Change (Rattus norvegicus [7]): -15 mmHg
I50 [5]: 650 nM
Mean aortic blood pressure (Rattus norvegicus [3]): 167 mmHg

C[C@@H](CC(=O)[C@@H](Cc1ccccc1)NC(=O)c1ccccc1)C(=O)N1CCC[C@H]1C(=O)O
Mean aortic blood pressure (Rattus norvegicus [4]): 183 mmHg
Change (Rattus norvegicus [7]): -20 mmHg
Mean aortic blood pressure (Rattus norvegicus [3]): 163 mmHg

CCCCCCCCCC(=O)N[C@@H](Cc1ccccc1)C(=O)CCC(=O)N1CCCC1C(=O)O (stereo not given in full)
Mean aortic blood pressure (Rattus norvegicus [4]): 197 mmHg
I50 [5]: 6500 nM
Change (Rattus norvegicus [6]): -21 mmHg
Mean aortic blood pressure (Rattus norvegicus [3]): 176 mmHg
